Values after ≈ are worked out from the molar mass of the structure shown.
Columns and labels:
Trichomonas vaginalis [1] = experiment: Antiprotozoal activity against Trichomonas vaginalis assessed as static effect; format: functional
Clostridium perfringens = experiment: Antibacterial activity against Clostridium perfringens ISS 30453 assessed as growth inhibition; format: functional
Trichomonas vaginalis [2] = experiment: Antiprotozoal activity against Trichomonas vaginalis assessed as cidal effect; format: functional
Staphylococcus aureus = experiment: Antibacterial activity against Staphylococcus aureus Tour assessed as growth inhibition; format: functional
Trichomonas vaginalis [3] = experiment: Ratio of compound ED50 to metronidazole ED50 for Trichomonas vaginalis infected in po dosed mouse; format: functional
Escherichia coli = experiment: Antibacterial activity against Escherichia coli SKF 12140 assessed as growth inhibition; format: functional
Trichomonas vaginalis [4] = experiment: Antiprotozoal activity against Trichomonas vaginalis infected in po dosed mouse; format: functional
[5] = Acute toxicity in ip dosed mouse; format: organism-based; settings: in vivo
In short: (§1)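 Mice dosed with the agent. LD50 values were computed by the Litchfield and Wilcoxon method.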

[6] = Acute toxicity in po dosed mouse; format: organism-based; settings: in vivo; in short: as §1

Row | SMILES | MIC (Trichomonas vaginalis [1]) [µg/mL] | MIC (Clostridium perfringens) [µg/mL] | MIC (Trichomonas vaginalis [2]) [µg/mL] | MIC (Staphylococcus aureus) [µg/mL] | Ratio ED50 (Trichomonas vaginalis [3]) | MIC (Escherichia coli) [µg/mL] | ED50 (Trichomonas vaginalis [4]) [mg/kg] | LD50 [5] [mg/kg] | LD50 [6] [mg/kg]
1 | CC(C)c1cnc([N+](=O)[O-])n1C | 5 (≈ 29.6 µM) | 5 (≈ 29.6 µM) | 20 (≈ 118 µM) | > 300 | 0.17 | > 300 | 2.03 | – | –
2 | Cn1c(C(C)(C)O)cnc1[N+](=O)[O-] | 6.2 (≈ 33.5 µM) | 25 (≈ 135 µM) | 25 (≈ 135 µM) | 100 (≈ 540 µM) | 0.21 | 100 (≈ 540 µM) | 2.5 | 475 | 698
3 | COC(C)(C)c1cnc([N+](=O)[O-])n1C | 6.2 (≈ 31.1 µM) | 100 (≈ 502 µM) | 50 (≈ 251 µM) | 100 (≈ 502 µM) | 0.19 | > 100 | – | 225 | –
4 | C=C(C)c1cnc([N+](=O)[O-])n1C | 2 (≈ 12 µM) | 3.1 (≈ 18.5 µM) | 10 (≈ 59.8 µM) | > 100 | 3.25 | > 100 | 32.5 | – | 350
5 | Cn1c(C(C)(O)CO)cnc1[N+](=O)[O-] (stereo unspecified) | 10 (≈ 49.7 µM) | 5 (≈ 24.9 µM) | 20 (≈ 99.4 µM) | > 100 | >8 | > 100 | > 80 | – | > 1000
6 | Cc1ncc([N+](=O)[O-])n1CCO [METRONIDAZOLE] | 0.5 (≈ 2.92 µM) | 0.5 (≈ 2.92 µM) | 5 (≈ 29.2 µM) | > 300 | 1 | > 300 | 11.5 | – | –

Reference: ChEMBL document CHEMBL3272244, “Synthesis and biological activity of two metabolites of 1-methyl-5-(1-methylethyl)-2-nitro-1 H-imidazole, an antiprotozoal agent” (J Med Chem, 1977)
